Measurements: ChEMBL document CHEMBL4425134, “Analogs of the ATP-Sensitive Potassium (KATP) Channel Opener Cromakalim with in Vivo Ocular Hypotensive Activity” (J Med Chem, 2016)
Active and inactive are the calls of the source. The calls are words filed in the database; no cut-off is given here.

How the values were obtained:
[1] = (§1) Toxicity in normotensive C57BL/6 mouse assessed as effect on cell structure in aqueous humor outflow pathway at 5 mM administered topically as solution in mixture of DMSO, cremophor EL and PBS once daily as bolus dose to one eye for 6 days by hematoxylin and eosin staining based transmission electron microscopic analysis; assay type: organism-based; conditions: in vivo, topical_or_ocular, 144 h, 5000 µM
Mus musculus [2] = experiment: Antiglaucoma activity in normotensive C57BL/6 mouse assessed as reduction in intraocular pressure at 5 mM administered topically as solution in mixture of DMSO, cremophor EL and PBS once daily as bolus dose to one eye for 6 days followed by 5 mM levcromakalim treatment for 5 days by tonometer; assay type: functional
Outline: (§2)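 Following baseline IOP, C57BL/6 mice were dosed topically once daily with a 5 µl bolus to one eye. Dexromakalim was given for 6 days, then levromakalim for 5 days. Each was made as a 100 mM DMSO stock diluted to 5 mM with 10% cremophor EL in PBS. IOP was read by rebound tonometer versus the vehicle-treated contralateral eye.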

[3] = as §1, with “number” for “structure”; assay type: organism-based; conditions: in vivo, topical_or_ocular, 144 h, 5000 µM
Mus musculus [4] = experiment: Antiglaucoma activity in normotensive C57BL/6 mouse assessed as reduction in intraocular pressure at 5 mM compound solution in PBS administered topically once daily as bolus dose to one eye for 6 days measured up to 23 hrs post daily administration by tonometer; assay type: functional
Outline: (§3)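 Mice received a 5 mM solution in PBS as a 5 µl topical bolus to one eye once daily for 6 days, with PBS to the contralateral eye. IOP was read by rebound tonometer in conscious mice at 1, 4 and 23 h post-dose and averaged. Values are expressed as treated minus control eye. Readings continued after treatment stopped. n=10 (days 1–9), n=6 (days 10–12).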

Mus musculus [5] = experiment: Antiglaucoma activity in normotensive C57BL/6 mouse assessed as reduction in intraocular pressure at 2.5 mM compound solution in PBS administered topically once daily as bolus dose to contralateral eye for 7 days measured up to 48 hrs after cessation of drug treatment by tonometer; assay type: functional, organism-based
Outline: (§4)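 C57BL/6 retired breeders (>7 months old) received a 5 µl bolus of 2.5 mM solution in PBS topically to one eye once daily for 7 consecutive days, with PBS to the contralateral eye. IOP was measured in conscious, non-anesthetized mice by hand-held rebound tonometer at 1, 4 and 23 h after dosing. Daily IOP is the mean of the three readings, expressed as treated minus vehicle eye (mm Hg). n=10 (days 1–10), n=6 after.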

[6] = Stability in D2O solution assessed as compound decomposition after 1 week by 1H NMR analysis; assay type: physicochemical; conditions: 168 h
Mus musculus [7] = experiment: Antiglaucoma activity in normotensive C57BL/6 mouse assessed as reduction in intraocular pressure at 2.5 mM compound solution in PBS administered topically once daily as bolus dose to contralateral eye for 7 days measured up to 23 hrs post daily administration by tonometer; assay type: functional; outline: as §4
[8] = Stability in D2O solution assessed as compound decomposition after 1 week by 31P NMR analysis; assay type: physicochemical; conditions: 168 h
[9] = (§5) Toxicity in normotensive C57BL/6 mouse assessed as effect on cell structure in aqueous humor outflow pathway at 5 mM administered topically as solution in PBS once daily as bolus dose to contralateral eye for 5 days by hematoxylin and eosin staining based transmission electron microscopic analysis; assay type: organism-based; conditions: in vivo, topical_or_ocular, 120 h, 5000 µM
[10] = (§6) Toxicity in normotensive C57BL/6 mouse assessed as effect on cell number in aqueous humor outflow pathway at 5 mM administered topically as solution in PBS once daily as bolus dose to contralateral eye for 5 days by hematoxylin and eosin staining based transmission electron microscopic analysis; assay type: organism-based; conditions: in vivo, topical_or_ocular, 120 h, 5000 µM
Mus musculus [11] = experiment: Antiglaucoma activity in normotensive C57BL/6 mouse assessed as reduction in intraocular pressure at 5 mM administered topically as solution in PBS once daily as bolus dose to contralateral eye for 5 days followed by 5 mM sodium (3S,4R)-6-cyano-2,2-dimethyl-4-(2-oxopyrrolidin-1-yl)chroman-3-yl phosphate treatment for 5 days by tonometer; assay type: functional
Outline: (§7)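 C57BL/6 mice received sequential once-daily topical 5 µl boluses of 5 mM enantiomers dissolved in PBS to one eye, with vehicle to the contralateral eye. IOP was read by rebound tonometer in conscious mice at 1, 4 and 23 h post-dose, averaged, and expressed relative to the vehicle eye. n=10.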

Mus musculus [12] = experiment: Antiglaucoma activity in normotensive C57BL/6 mouse assessed as reduction in intraocular pressure at 5 mM administered topically as solution in mixture of DMSO, cremophor EL and PBS once daily as bolus dose to contralateral eye for 5 days pretreated with 5 mM dexcromakalim for 6 days by tonometer; assay type: functional; outline: as §2
[13] = as §1, with “cell number” for “cell structure”, “to contralateral” for “to one”, “for 5” for “for 6”; assay type: organism-based; conditions: in vivo, topical_or_ocular, 120 h, 5000 µM
[14] = as §1, with “to contralateral” for “to one”, “for 5” for “for 6”; assay type: organism-based; conditions: in vivo, topical_or_ocular, 120 h, 5000 µM
[15] = Stability of compound in D2O solution; assay type: physicochemical
[16] = Solubility in water at 10 mg/ml; assay type: physicochemical; conditions: buffer
Oryctolagus cuniculus [17] = experiment: (§8) Antiglaucoma activity in normotensive Dutch-belted pigmented rabbit assessed as reduction in intraocular pressure at 5 mM administered topically as solution in PBS once daily as bolus dose to contralateral eye for 4 days pretreated with 2.5 mM compound for 4 days measured up to 23 hrs post daily administration by tonometer; assay type: functional
Outline: (§9)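 In normotensive Dutch-belted pigmented rabbits, a PBS solution was applied topically as a 50 µL bolus to one eye once daily: 2.5 mM for 4 days, then 5 mM for 4 days. IOP was measured at 1, 4 and 23 h after each dose and averaged. Values are the absolute difference between treated and control eyes (mmHg).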

[18] = Toxicity in normotensive C57BL/6 mouse assessed as alteration in morphology of aqueous humor outflow pathway at 2.5 mM compound solution in PBS administered topically once daily as bolus dose to contralateral eye for 7 days by hematoxylin and eosin staining based transmission electron microscopic analysis; assay type: organism-based; conditions: in vivo, topical_or_ocular, 168 h, 2500 µM
Outline: (§10)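 After once-daily topical dosing of C57BL/6 mice with 2.5 mM in PBS (5 µl), some animals were sacrificed. Aqueous outflow pathway tissues (trabecular meshwork, Schlemm's canal) were examined by hematoxylin and eosin stained sections and by transmission electron microscopy. Cell structure and number were compared with vehicle-treated eyes.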

[19] = as §5, with “at 2.5” for “at 5”, “mM compound” for “mM administered topically as”, “PBS administered topically” for “PBS”, “for 7” for “for 5”; assay type: organism-based; conditions: in vivo, topical_or_ocular, 168 h, 2500 µM; outline: as §10
[20] = Prodrug activation in buffer containing ZnCl2, MgCl2 and sodium glycine assessed as alkaline phosphatase (unknown origin)-mediated levcromakalim formation; conditions: human
[21] = as §6, with “at 2.5” for “at 5”, “mM compound” for “mM administered topically as”, “PBS administered topically” for “PBS”, “for 7” for “for 5”; assay type: organism-based; conditions: in vivo, topical_or_ocular, 168 h, 2500 µM; outline: as §10
Oryctolagus cuniculus [22] = experiment: as §8, with “2.5” for “5”, “followed by 5” for “pretreated with 2.5”, “compound treatment” for “compound”; assay type: functional; outline: as §9
Mus musculus [23] = experiment: Antiglaucoma activity in normotensive C57BL/6 mouse assessed as reduction in intraocular pressure at 5 mM administered topically as solution in PBS once daily as bolus dose to contralateral eye for 5 days pretreated with 5 mM sodium (3R,4S)-6-cyano-2,2-dimethyl-4-(2-oxopyrrolidin-1-yl)chroman-3-yl phosphate for 5 days by tonometer; assay type: functional; outline: as §7
Mus musculus [24] = experiment: Antiglaucoma activity in normotensive C57BL/6 mouse assessed as reduction in intraocular pressure at 5 mM administered topically as solution in mixture of DMSO, cremophor EL and PBS once daily as bolus dose to one eye for 5 days measured up to 23 hrs post daily administration by tonometer; assay type: functional; outline: as §2
Mus musculus [25] = experiment: Antiglaucoma activity in normotensive C57BL/6 mouse assessed as reduction in intraocular pressure at 5 mM compound solution in PBS administered topically once daily as bolus dose to one eye for 6 days measured up to 72 hrs post treatment by tonometer; assay type: functional, organism-based; outline: as §3

CC1(C)Oc2ccc(C#N)cc2[C@H](N2CCCC2=O)[C@H]1O [(-)-CROMAKALIM]
Activity [1]: Non-Toxic | Activity (Mus musculus [2]): 0.73 mmHg | Activity [3]: Non-Toxic

CC(C)C[C@H](NC(=O)CN)C(=O)O[C@H]1[C@H](N2CCCC2=O)c2cc(C#N)ccc2OC1(C)C
Activity (Mus musculus [4]): 2.45 mmHg

CC1(C)Oc2ccc(C#N)cc2[C@@H](N2CCCC2=O)[C@@H]1OP(=O)(O)O
Activity (Mus musculus [5]): inactive

CC1(C)Oc2ccc(C#N)cc2[C@@H](N2CCCC2=O)[C@@H]1OCOP(=O)([O-])[O-].[Na+].[Na+] (racemic)
Stability [6]: Stable | Activity (Mus musculus [7]): 1.81 mmHg | Stability [8]: Stable

CC1(C)Oc2ccc(C#N)cc2[C@H](N2CCCC2=O)[C@H]1OP(=O)([O-])[O-].[Na+].[Na+]
Activity [9]: Non-Toxic | Activity [10]: Non-Toxic | Activity (Mus musculus [11]): 0.14 mmHg

CC1(C)Oc2ccc(C#N)cc2[C@@H](N2CCCC2=O)[C@@H]1O [LEVCROMAKALIM]
Activity (Mus musculus [12]): 3.37 mmHg | Activity [13]: Non-Toxic | Activity [14]: Non-Toxic

CC1(C)Oc2ccc(C#N)cc2[C@@H](N2CCCC2=O)[C@@H]1OP(=O)([O-])[O-].[Na+].[Na+] (racemic)
Stability [15]: > 6 months | Activity (Mus musculus [7]): 2.5 mmHg | solubility [16]: Soluble

CC1(C)Oc2ccc(C#N)cc2[C@@H](N2CCCC2=O)[C@@H]1OP(=O)([O-])[O-].[Na+].[Na+]
Activity (Mus musculus [7]): 3.14 mmHg | Activity (Oryctolagus cuniculus [17]): 2.26 mmHg | Activity [18]: Non-Toxic | Activity [19]: Non-Toxic | Activity [9]: Non-Toxic | Drug metabolism [20]: Metabolite_Detected | Activity [21]: Non-Toxic | Activity [10]: Non-Toxic | Activity (Oryctolagus cuniculus [22]): 2.02 mmHg | Activity (Mus musculus [23]): 3.82 mmHg

CC(C)C[C@@H](NC(=O)CN)C(=O)O[C@H]1[C@H](N2CCCC2=O)c2cc(C#N)ccc2OC1(C)C
Activity (Mus musculus [4]): 1.57 mmHg

CC(C)C[C@H](NC(=O)CN)C(=O)OCO[C@H]1[C@H](N2CCCC2=O)c2cc(C#N)ccc2OC1(C)C
Activity (Mus musculus [4]): 1.93 mmHg

CC1(C)Oc2ccc(C#N)cc2[C@@H](N2CCCC2=O)[C@@H]1O (racemic) [LEVCROMAKALIM]
Activity (Mus musculus [24]): 3.19 mmHg

CC1(C)Oc2ccc(C(F)(F)F)cc2[C@@H](N2CCCC2=O)[C@@H]1OP(=O)([O-])[O-].[Na+].[Na+]
Activity (Oryctolagus cuniculus [17]): 1.6 mmHg | Activity (Mus musculus [25]): Active | Activity (Oryctolagus cuniculus [22]): 1.06 mmHg | Activity (Mus musculus [4]): 3.91 mmHg
